Laboratory results published in ChEMBL document CHEMBL1122853, “New bicyclic antidepressant agent. Synthesis and activity of napactadine and related compounds” (J Med Chem, 1985).
Active and inactive are the calls of the source. No cut-off for these calls is given here.

Legend:
Mus musculus [1] = experiment: (§1) Effective dose required to potentiate yohimbine hydrochloride induced lethality in mice, administered intraperitoneally; type: functional; conditions: ip
Procedure, shortened: (§2)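 Male Swiss-Webster or Swiss ND/4 mice, 20-24 g, randomized into groups of 10 and housed five per cage. Test drug in saline given ip, with a saline control group. Yohimbine hydrochloride 20 mg/kg sc was given 30 min later, and mice were then reaggregated.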

Mus musculus [2] = experiment: Effective dose required to prevent reserpine ptosis in mice, administered intraperitoneally; type: functional; conditions: ip
Procedure, shortened: (§3)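 Male Swiss-Webster or Harlan ICR mice, five per dose. Drug in saline given po or ip per line. Reserpine 2.5 mg/kg ip 30 min later. Complete absence of ptosis at 45 min after reserpine scored as positive. ED50 by Litchfield-Wilcoxon or Horn method, with 95% confidence intervals.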

Mus musculus [3] = experiment: Effective dose required to prevent reserpine ptosis in mice, administered (po)orally; type: functional; procedure, shortened: as §3
[4] = Therapeutic index administered intraperitoneally in mouse; type: organism-based; conditions: in vivo, ip, read-out: Therapeutic index
Procedure, shortened: (§4)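 Index from mouse LD50 over reserpine-ptosis ED50 by the same route. […] Deaths recorded at 1 and 24 h; Litchfield-Wilcoxon calculation.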

[5] = Lethal dose in mouse i.p.; type: toxicity, organism-based; conditions: in vivo, ip
Procedure, shortened: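 Male Swiss-Webster albino mice, 20-24 g, in groups of five. Each group received one dose ip in saline (prepared 30 min before injection) at 10 mL/kg. Mice were held singly for about 5 h, then housed together with food and water. Deaths were counted at 1 and 24 h. LD50 by Litchfield-Wilcoxon.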

Mus musculus [6] = experiment: Effective dose required to prevent reserpine ptosis in mice, administered orally(po); type: functional; procedure, shortened: as §3
[7] = Lethal dose in mouse p.o.; type: toxicity, organism-based; conditions: in vivo, po
Mus musculus [8] = experiment: Electrical shock aggression was evaluated in mice, administered intraperitoneally; type: functional; conditions: ip
Procedure, shortened: (§5)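 Pairs of mice placed under an inverted 1000 cm3 beaker and shocked through the floor grid (3 mA, 3 Hz) for 2 min. Drug given ip 30 min before testing; scored all-or-none against a saline group. Fighting counted as inhibited when mean attacks fell 1.5 SD below the vehicle mean.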

[9] = Therapeutic index administered perorally in mouse; type: organism-based; conditions: in vivo, po, read-out: Therapeutic index; procedure, shortened: as §4
Mus musculus [10] = experiment: Effective dose required to prevent reserpine ptosis in mice, administered orally(po); NA=Not active at 100 mg/kg; type: functional, organism-based; set-up: dose 100 mg/kg; procedure, shortened: as §3
Mus musculus [11] = experiment: Effective dose required to prevent reserpine ptosis in mice, administered intraperitoneally.; type: functional, organism-based; procedure, shortened: as §3
Mus musculus [12] = experiment: Effective dose required to prevent reserpine ptosis in mice, administered orally; type: functional; conditions: po; procedure, shortened: as §3
Mus musculus [13] = experiment: Effective dose required to prevent reserpine ptosis in mice, administered po; NA=Not active; type: functional, organism-based; procedure, shortened: as §3
Mus musculus [14] = experiment: Effective dose required to potentiate yohimbine hydrochloride induced lethality in mice, administered intraperitoneally; NA=Not active; type: functional, organism-based
Procedure, shortened: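 Male Swiss-Webster or Swiss ND/4 mice, 20-24 g, randomized into groups of 10 and aggregated five per cage. Test drug in saline given ip, with a saline control group. Yohimbine HCl (20 mg/kg, sc) injected 30 min later, then mice reaggregated.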

Mus musculus [15] = experiment: Effective dose required to prevent reserpine ptosis in mice administered po; type: functional; procedure, shortened: as §3
Mus musculus [16] = experiment: as §1; type: organism-based; conditions: in vivo, ip; procedure, shortened: as §2
Mus musculus [17] = experiment: Electrical shock aggression was evaluated in mice, administered intraperitoneally; NA means no aggression blockade at 46.4 mg/kg; type: functional, organism-based; set-up: dose 46.4 mg/kg; procedure, shortened: as §5
Mus musculus [18] = experiment: Effective dose required to prevent reserpine ptosis in mice administered orally; type: functional; conditions: po; procedure, shortened: as §3
Mus musculus [19] = experiment: Effective dose required to prevent reserpine ptosis in mice, administered intraperitoneally; NA=Not active at 100 mg/kg; type: functional, organism-based; set-up: dose 100 mg/kg; procedure, shortened: as §3

Compound: C/N=C(/Cc1ccc2ccccc2c1Cl)NC.Cl
- ED50 (Mus musculus [1]): 26.1 mg/kg
- ED50 (Mus musculus [2]): 11 mg/kg
- ED50 (Mus musculus [3]): 15 mg/kg

Compound: C/N=C(/Cc1ccc2ccccc2c1)NC.Cl [NAPACTADINE HYDROCHLORIDE]
- ED50 (Mus musculus [1]): 0.8 mg/kg
- ED50 (Mus musculus [2]): 12.6 mg/kg
- selectivity ratio [4]: 5
- LD50 [5]: 68.1 mg/kg
- ED50 (Mus musculus [6]): 17.1 mg/kg
- LD50 [7]: 584 mg/kg
- ED50 (Mus musculus [8]): 12.6 mg/kg
- selectivity ratio [9]: 34

Compound: CN(C)CCCN1c2ccccc2CCc2ccccc21 [IMIPRAMINE]
- ED50 (Mus musculus [1]): 0.7 mg/kg
- ED50 (Mus musculus [2]): 13 mg/kg
- ED50 (Mus musculus [3]): 14 mg/kg
- ED50 (Mus musculus [8]): 23 mg/kg

Compound: Cl.N=C(Cc1ccc2ccccc2c1Cl)N1CCC(O)(c2ccccc2)CC1
- ED50 (Mus musculus [6]): 24.5 mg/kg

Compound: N=C(Cc1ccc2ccccc2c1)N1CCN(c2ccccc2)CC1
- ED50 (Mus musculus [10]): inactive

Compound: CC/N=C(/Cc1ccc(Cl)cc1Cl)NCC
- ED50 (Mus musculus [11]): inactive

Compound: Cl.N=C(Cc1ccc2ccccc2c1)N1CCC(c2ccccc2)CC1
- ED50 (Mus musculus [12]): 14.7 mg/kg

Compound: C/N=C(\NC)c1ccccc1.Cl
- ED50 (Mus musculus [1]): 4 mg/kg
- ED50 (Mus musculus [2]): 0.8 mg/kg

Compound: Cl.N=C(Cc1ccc2ccccc2c1)N1CCCC1
- ED50 (Mus musculus [3]): 11 mg/kg

Compound: Cl.Cl.N=C(Cc1ccc2ccccc2c1)NCCN1CCOCC1
- ED50 (Mus musculus [3]): 14.7 mg/kg

Compound: CN(CCO)C(=N)Cc1ccc2ccccc2c1.Cl
- ED50 (Mus musculus [3]): 19.6 mg/kg

Compound: C/N=C(/Cc1ccc2cc(O)ccc2c1)NC.Cl
- ED50 (Mus musculus [3]): 23.7 mg/kg

Compound: C/N=C(/Cc1cc2ccccc2cc1C)NC
- ED50 (Mus musculus [11]): inactive
- ED50 (Mus musculus [13]): inactive

Compound: C/N=C(/Cc1ccc2cc(C)ccc2c1)NC.Cl
- ED50 (Mus musculus [14]): inactive
- ED50 (Mus musculus [2]): 19.6 mg/kg
- ED50 (Mus musculus [12]): 31.6 mg/kg

Compound: Cl.N=C(Cc1ccc2ccccc2c1Cl)N1CCC(Cc2ccccc2)CC1
- ED50 (Mus musculus [12]): 19.6 mg/kg

Compound: Cl.N=C(Cc1ccc2ccccc2c1)N1CCC(N2CCCCC2)CC1
- ED50 (Mus musculus [3]): 40.8 mg/kg

Compound: C/N=C(/Cc1ccc(Cl)cc1)NC.Cl
- ED50 (Mus musculus [2]): 2.3 mg/kg
- selectivity ratio [4]: 30
- LD50 [5]: 69.4 mg/kg
- ED50 (Mus musculus [15]): 3.4 mg/kg
- LD50 [7]: 430 mg/kg
- ED50 (Mus musculus [8]): 43 mg/kg
- selectivity ratio [9]: 127
- ED50 (Mus musculus [16]): 15 mg/kg

Compound: Cl.N=C(Cc1ccc2ccccc2c1Cl)N1CCC(c2ccccc2)CC1
- ED50 (Mus musculus [12]): 8.8 mg/kg

Compound: Cl.N=C(Cc1ccc2ccccc2c1)N1CCOCC1
- ED50 (Mus musculus [3]): 17.1 mg/kg

Compound: C/N=C(/COc1ccc(Cl)cc1Cl)NC.Cl
- ED50 (Mus musculus [2]): 7.5 mg/kg

Compound: CC/N=C(/Cc1cccc(C)c1)NCC
- ED50 (Mus musculus [11]): inactive

Compound: Cl.N=C(Cc1ccc2ccccc2c1Cl)N1CCN(c2ccccc2)CC1
- ED50 (Mus musculus [6]): 16.2 mg/kg

Compound: CC1CN(C(=N)Cc2ccc3ccccc3c2)CC(C)O1.Cl (centres undefined)
- ED50 (Mus musculus [3]): 28.7 mg/kg

Compound: CC/N=C(/Cc1ccc(Cl)c(Cl)c1)NCC.Cl
- ED50 (Mus musculus [1]): 6 mg/kg
- ED50 (Mus musculus [2]): 9.3 mg/kg
- selectivity ratio [4]: 3
- LD50 [5]: 31.6 mg/kg
- ED50 (Mus musculus [3]): 12.6 mg/kg
- LD50 [7]: 90 mg/kg
- selectivity ratio [9]: 7
- ED50 (Mus musculus [17]): inactive

Compound: N=C(Cc1ccc2ccccc2c1Cl)N1CCN(Cc2ccccc2)CC1
- ED50 (Mus musculus [10]): inactive

Compound: N=C(Cc1ccc2ccccc2c1Cl)N1CCN(C(c2ccccc2)c2ccccc2)CC1
- ED50 (Mus musculus [10]): inactive

Compound: Cl.N=C(Cc1ccc2ccccc2c1Cl)N1CCOCC1
- ED50 (Mus musculus [6]): 15 mg/kg

Compound: CC/N=C(/Cc1cccc2ccccc12)NCC
- ED50 (Mus musculus [11]): inactive

Compound: CCC(=O)C1(c2ccccc2)CCN(C(=N)Cc2ccc3ccccc3c2)CC1
- ED50 (Mus musculus [10]): inactive

Compound: Cl.N=C(Cc1ccc2ccccc2c1)N1CCCCC1
- ED50 (Mus musculus [12]): 11 mg/kg

Compound: CNC(=N)Cc1ccc2ccccc2c1.Cc1ccc(S(=O)(=O)O)cc1.Cl
- ED50 (Mus musculus [6]): 22.5 mg/kg

Compound: Cl.N=C(Cc1ccc2ccccc2c1)N1CCC(O)(Cc2ccccc2)CC1
- ED50 (Mus musculus [6]): 22.5 mg/kg

Compound: Cl.N=C(Cc1ccc2ccccc2c1)N1CCCCCC1
- ED50 (Mus musculus [18]): 11 mg/kg

Compound: CC/N=C(/Cc1ccc2cc(C)ccc2c1)NCC
- ED50 (Mus musculus [19]): inactive
